In data set [1] the test system is Mycolicibacterium smegmatis. Kind of data set: Bactericidal activity against Mycobacterium smegmatis ATCC 607 incubated for 48 hrs under aerobic condition by MABA. The data set is classed as functional. The note with it: ATCC 607, 48 h. In general terms: Resazurin is reduced to fluorescent resorufin, in cell work by metabolically active cells.
Data set [2] has as its system Staphylococcus aureus. Kind of data set: Bactericidal activity against Staphylococcus aureus incubated for 24 hrs under aerobic condition by MABA. The data set is classed as functional.
Data set [3] deals with Staphylococcus aureus. Kind of data set: Antibacterial activity against Staphylococcus aureus BAA 44 incubated for 24 hrs under aerobic condition by MABA. The data set is classed as functional. Conditions: BAA 44, 24 h, read-out: MIC100. Put shortly: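 Mid-log cultures at OD 0.5 were exposed to serial dilutions under aerobic conditions at 37 °C for 24 h. Resazurin was then added from a 0.08% stock for 1 h. MIC100 was the lowest concentration where the dye stayed blue (pink means growth). Absorbance was also read at 570 and 600 nm.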

The subject of data set [4] is Clostridioides difficile. Kind of data set: Bactericidal activity against Clostridium difficile ATCC 700057 incubated for 24 hrs […] by MABA. The data set is classed as functional. The note with it: ATCC 700057, 24 h.
The test system of data set [5] is Mycobacterium tuberculosis. Kind of data set: Bactericidal activity against non-replicating Mycobacterium tuberculosis CDC1551 expressing tdTomato infected in mouse J774A.1 cells at 2 times MIC up to 72 hrs by UV-Visible spectroscopic method. The data set is classed as functional, organism-based. Put shortly:
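J774A.1 macrophages are seeded at […] cells/well in DMEM and incubated overnight at 37 °C. They are infected with saline-washed Mtb CDC1551-tdTomato (10^6 bacteria, MOI ≈10), and extracellular bacteria are washed off with PBS. Treatment is at 2×MIC, with fluorescence emission read at 581 nm at 24, 48, 72 and 96 h. Survivors are confirmed by serial dilution and plating on 7H11.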

Data set [6] is described as follows: Efflux ratio of apparent permeability in human Caco2 cells at 10 uM after 2 hrs by LC-MS/MS analysis. The note with it: caco-2, 2 h. The data set is classed as ADME, cell-based. Background: Caco-2 cells form a polarised layer with tight junctions and transporters.
Data set [7] in a line: AUC (0 to infinity) in Balb/c mouse at 30 mg/kg, po. The data set is classed as ADME, organism-based. The arrangement: dose 30 mg/kg, route oral, time infinity. Conditions: in vivo. Put shortly:
(§1)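 Single oral dose of 30 mg/kg in BALB/c mice (n = 6). Serum PK parameters were t1/2, tmax, Cmax and AUC over 0–24 h and to infinity. Oral bioavailability F was calculated against the 3 mg/kg IV dose.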

Data set [8] has as its system Mus musculus. Kind of data set: Oral bioavailability in Balb/c mouse at 30 mg/kg. The data set is classed as ADME, organism-based. The note with it: in vivo. The gist of the method:
as §1

≈ marks a conversion by molar mass, not a printed value. Calls of active or inactive are those of the source.

By MBC is commonly meant the smallest concentration meeting the test's criterion for killing. Read a low MBC as more potent killing. For orientation: AUC(0-inf) means total exposure, with the tail of the curve extrapolated.

On to `CC[C@]1(C)C[C@@H](OC(=O)CSC(C)(C)CNC(=O)[C@H](N)CC(C)C)[C@]2(C)[C@H](C)CC[C@]3(CC[C@@H](O)[C@H]32)[C@@H](C)[C@@H]1O`, for which the MBC worked out at 25 µg/mL (≈ 42.9 µM) in data set [1], 1.56 µg/mL (≈ 2.68 µM) in data set [2] and 1.56 µg/mL (≈ 2.68 µM) in data set [4]. Besides, the MIC in data set [3] is above 25 µg/mL. Besides, the outcome in data set [5] was Active. Moreover, in data set [6], the Ratio is recorded as 5.44. The molecule also showed an AUC(0-inf) in data set [7] of 2890 ng·h/mL. In addition, in data set [8], the F is 27.6%.

(Values after ChEMBL document CHEMBL4229550, “An antimycobacterial pleuromutilin analogue effective against dormant bacilli” (Bioorg Med Chem, 2018).)
